High-throughput results: PubChem, several laboratories
C8 TRAIL sens: sensitizes caspase-8 expressing cells to TRAIL; NB7+C8 cells + TRAIL, ATPlite viability luminescence; inhibition (viability loss, TRAIL sensitization), % at 10 µM; actives 1% (n = 360,000); AID 624354;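 active means compounds causing at least 50% loss of cell viability in the single-dose screen, relative to plate controls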
PPC-1+TRAIL kill: compounds killing PPC-1 cancer cells with TRAIL present (potentiator screen, no TRAIL-free arm); PPC-1 cells + TRAIL, ATPLite viability luminescence; cell killing (% activity), % at 4 µM or 5 µM; actives 0.41% (n = 220,000); AID 1443;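 active means cell killing above 50% in the first pass at 4 µM, then a duplicate retest at 5 µM averaging 50% or more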;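 further: plate controls were cells with TRAIL plus DMSO for no effect and medium-only wells lacking cells for full effect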
FLuc inh counter: Photinus pyralis luciferase inhibition counter-screen | ATPLite firefly luciferase biochemical luminescence, 10 min | P08659 | inhibition, % at 10 µM | actives 1.5% (n = 200,000) | AID 1006;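 active means inhibition above about 50% when tested at 10 µM, limit read from the data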
Target sequence (P08659 whole entry, looked up): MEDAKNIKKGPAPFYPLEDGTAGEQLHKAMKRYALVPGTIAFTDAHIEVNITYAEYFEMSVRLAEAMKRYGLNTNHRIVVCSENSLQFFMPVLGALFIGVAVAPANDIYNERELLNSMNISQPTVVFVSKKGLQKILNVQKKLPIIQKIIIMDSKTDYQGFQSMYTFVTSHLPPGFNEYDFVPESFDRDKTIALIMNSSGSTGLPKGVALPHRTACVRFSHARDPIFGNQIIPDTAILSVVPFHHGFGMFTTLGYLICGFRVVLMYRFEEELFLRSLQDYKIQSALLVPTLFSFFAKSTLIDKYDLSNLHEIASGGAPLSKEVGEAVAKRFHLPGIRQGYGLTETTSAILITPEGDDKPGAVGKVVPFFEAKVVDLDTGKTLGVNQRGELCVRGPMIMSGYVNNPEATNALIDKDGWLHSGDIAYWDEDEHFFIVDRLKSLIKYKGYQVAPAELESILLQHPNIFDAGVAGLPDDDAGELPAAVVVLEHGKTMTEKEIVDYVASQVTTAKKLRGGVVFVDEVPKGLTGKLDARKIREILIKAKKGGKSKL
NF-kB neuron act: raises NF-kB expression in human neuronal cells; NF-kB reporter expression; hits give high values; fold change at 12.5 µM; actives 1.6% (n = 190,000); in the data active means fold change above about 3.3
APP 5'UTR act: APP 5'UTR luciferase reporter activation; SH-SY5Y APP 5'UTR luciferase reporter, luminescence; zero percent = DMSO vehicle wells; activation, % at 2 µM; actives 1% (n = 190,000); AID 1276;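 active means activation above a set limit, based on mean plus 3 SD of controls, cut at about 140% in these data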
FLuc act counter: affects firefly luciferase, flagging false hits in luciferase stimulation screens; P08659; ATPlite luciferase biochemical, luminescence, 10 min; 0 = ATP-free wells, 1 = DMSO control; activation factor at 10 µM; 200,000 tested, under 10 active; AID 1027;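 active means luciferase activation factor, scaled between plate controls, of at least 2 with compound at 10 µM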
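Material: Luciferase/luciferin reagent mix | Doses: Test compounds dosed from 2 mM stocks in 100% DMSO | Timing: 10 min incubation after luciferase reagent addition, room temperature | Measured by: Luminescence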
Numbers without * were called inactive; · = not tested or not shown. Hits are enriched below; roughly 2.2% of the tested compounds scored in any of these assays.

SMILES	C8 TRAIL sens	PPC-1+TRAIL kill	FLuc inh counter	NF-kB neuron act	APP 5'UTR act	FLuc act counter
O=C(CCc1ccccc1)N/N=C/c1cc(Br)ccc1O	55*	16	-3	0.82	-8	1
CCOC(=O)[C@]12CCC=C1N(Cc1ccccc1)C(=O)[C@H](CC(=O)NCC13CC4CC(CC(C4)C1)C3)C2	-14	·	·	·	·	·
CCOc1cc(C(=O)OCc2ccc(OC)cc2)ccc1OCC(=O)N1CCOCC1	-5	·	·	·	·	·
CCCCn1c(=O)[nH]c(=O)c2c1nc(Cn1ncc(Cl)c(Cl)c1=O)n2CCC	95*	·	·	·	·	·
CN(C(=O)CN1CCN(c2cc(-c3cccc4oc5ccccc5c34)ncn2)CC1)c1ccccc1	-17	·	·	·	·	·
O=C(CSc1cnc2ccccc2n1)c1ccc(F)cc1	5	15	8	4.1*	189*	0.9
Cc1cc(C(=O)COC(=O)c2ccc3c(c2)NC(=O)CS3)c(C)n1CC1CCCO1 (stereo not given)	17	17	13	0.7	-15	0.9
Cc1ccc(-c2noc(-c3cccs3)n2)cc1	36	22	44	7.9*	135*	0.6
Cc1ccc(NC(=O)Nc2ccc3c(c2)OCO3)nc1	26	-11	34	4*	103	0.7
CCOC(=O)COc1ccc(-c2nnc(-c3ccccc3)o2)cc1	49*	32	15	1.1	-8	0.8
C[C@H]1CN([C@@H](C)CO)S(=O)(=O)c2ccc(Br)cc2O[C@@H]1CN(C)Cc1cccc(F)c1	2	·	·	·	·	·
CCN(CC)C(=O)Oc1ccc2c(=O)c(-c3ccccc3)coc2c1	2	10	22	4.6*	44	0.8
c1ccc2sc(Sc3ncnc4sccc34)nc2c1	-13	13	64*	1.8	0	0.4
N/C(=N\OC(=O)c1ccccc1Cl)c1ccccc1	66*	33	94*	7.7*	166*	0.1
COc1ccc(C(=O)c2coc(-c3ccccc3C(=O)O)c2C(=O)O)cc1	-20	7	-3	1.3	-12	1
Cc1ccc(SCc2cn3cc(Cl)ccc3n2)cc1	8	4	·	·	·	·
Cc1nn(Cc2c(Cl)cccc2Cl)c(C)c1NC(=O)c1cn(-c2ccccc2)nc1-c1ccccc1	76*	30	-2	1.1	-9	1
Cc1nonc1C(=O)N/N=C/c1ccc(O)c(O)c1	15	7	4	0.99	-1	1
CCOc1ccc2nc(NC(=O)C3CCCO3)sc2c1 (stereo not given)	7	·	43	4.7*	158*	0.6
O=C(Nc1cccc(S(=O)(=O)N2CCCCCC2)c1)c1ccc2ccccc2n1	21	12	0	1.1	20	1
c1ccc2c(c1)Cn1c-2nc2ccccc21	26	26	64*	4.7*	76	0.4
COc1ccccc1-c1ccc2c(c1)C(C)(Cc1cccc(C#N)c1)C(=O)N2 (stereo not given)	-6	·	·	·	·	·
CCOC(=O)c1c(C)[nH]c(C2=NNC(=NC3CC3)SC2)c1C	33	20	71*	0.89	158*	0.3
CC1(C(=O)Nc2cccc(Oc3ccccc3)c2)CCN1Cc1cccc2c1OCO2 (stereo not given)	-4	·	·	·	·	·
Nc1ccc2cc3[nH]c4cc(N)ccc4c3nc2c1	63*	·	·	·	·	·
SMILES	C8 TRAIL sens	PPC-1+TRAIL kill	FLuc inh counter	NF-kB neuron act	APP 5'UTR act	FLuc act counter
C/C(=N\OC(=O)c1ccc(Cl)cc1)c1nccs1	-12	-9	72*	1.2	0	0.3
Cc1cccc(NC(=O)Nc2cccc(F)c2)n1	-6	6	4	2.5	20	1
OC[C@H]1O[C@@H](n2cnc3c(Nc4ccccc4)ncnc32)[C@H](O)[C@@H]1O	-13	9	0	1.9	28	1
CCCCCCCCN1C(=O)[C@H](CC(=O)N2CCN(C(=O)C3CC3)CC2)C[C@@]2(C(=O)OCC)CCCC=C12	8	·	·	·	·	·
COc1cccc(NC(=O)/C=C/c2ccco2)c1	6	11	45	3.7*	73	0.6
CCCCCN=C(N)N/N=C/c1c[nH]c2ccc(OC)cc12	94*	·	·	·	·	·
CN(c1ccc([N+](=O)[O-])cc1)c1cc2c(c3c1ccn3C)C1CCC2C1 (stereo not given)	-5	·	·	·	·	·
CC(C)(C)c1ccc(-c2nc3[nH]c(=O)cc(NC(=O)c4ccco4)n3n2)cc1	62*	·	·	·	·	·
OC(Cc1cccc(Br)c1)c1ncc(-c2cccc(C(F)(F)F)c2)[nH]1 (stereo not given)	16	·	·	·	·	·
OCC1OC(n2cnc3c(NCc4ccccc4O)ncnc32)C(O)C1O (stereo not given)	76*	·	·	·	·	·
Cc1nc(Nc2nc3ccccc3o2)nc2c1CCC2	38	25	66*	3.7*	125	0.3
OC(c1cccc(Cl)c1)c1ncc(-c2ccccc2Cl)[nH]1 (stereo not given)	11	·	·	·	·	·
O=C(Nc1ccccc1)c1nc[nH]c1C(=O)Nc1ccccc1F	50*	·	·	·	·	·
OC(c1ccc(F)c(F)c1)c1nc(-c2csc3ccccc23)cs1 (stereo not given)	-9	·	·	·	·	·
Cc1ccc(C(=O)O/N=C(\N)c2ccccn2)cc1C	81*	·	·	·	·	·
COc1ccccc1-c1nnc(-c2ccc(C)cc2)o1	53*	·	·	·	·	·
CC(NC(=O)Nc1nnc(C(F)(F)F)s1)(C(F)(F)F)C(F)(F)F	51*	8	-2	0.49	-1	1
Cc1ccc(-c2csc(NC(=O)CSc3nnc4c(n3)[nH]c3ccccc34)n2)cc1	52*	-8	-6	0.88	-8	1.1
Cc1ccc(C2C(C#N)=C(N)Oc3cc4c(cc32)OCO4)cc1 (stereo not given)	0	8	3	3.1	-3	1
COc1ccccc1NC(=O)c1c(C)nc2ccccc2c1C(=O)O	14	4	·	·	·	·
O=C(Nc1ccc(NC(=O)c2ccco2)cc1)c1ccco1	3	·	·	·	·	·
O=C(Nc1cccc(S(=O)(=O)N2CCCC2)c1)[C@H]1C[C@H](O)[C@@H](CO)O1	-11	·	·	·	·	·
O=C(c1cnn(-c2ccccc2)c1)c1ccccc1O	27	14	39	9.5*	184*	0.6
Clc1ccc(C2=Nc3cc(Cl)ccc3OC2)cc1	4	9	12	3.4*	61	0.9
CC(C)(C)c1ccc(C(=O)NCCc2ccccc2)cc1	40	·	·	·	·	·
SMILES	C8 TRAIL sens	PPC-1+TRAIL kill	FLuc inh counter	NF-kB neuron act	APP 5'UTR act	FLuc act counter
CC(=O)NC(C)(c1ccccc1)c1nc(-c2cncnc2)cs1 (stereo not given)	8	·	·	·	·	·
Fc1cccc(F)c1/C=C/c1ccc2ccccc2n1	58*	-5	82*	4.4*	166*	0.2
O=C(N/N=C/c1ccccc1Cl)c1[nH]c2ccc(Br)cc2c1-c1ccccc1	-43	27	-2	4.1*	-96	1
COc1ccc(C(C(=O)NC2CCCCC2)N(C(=O)CCl)c2cccc(Cl)c2)cc1 (stereo not given)	96*	59*	-3	0.09	29	1
C=CCSc1nncn1/N=C/c1ccc(OC)cc1	3	15	22	3.4*	111	0.8
Cc1ccc(-c2csc(C(O)c3ccc(F)c(F)c3)n2)cc1C (stereo not given)	-3	·	·	·	·	·
